Columns and labels:
Homo sapiens [1] = species: Homo sapiens; assay: Selectivity ratio of Ki for progesterone receptor (unknown origin) to Ki for glucocorticoid receptor (unknown origin)
Homo sapiens [2] = species: Homo sapiens; assay: Selectivity ratio of Ki for androgen receptor (unknown origin) to Ki for glucocorticoid receptor (unknown origin)
Progesterone receptor = target: T1, Progesterone receptor (Homo sapiens, UniProt P06401); assay: Binding affinity to progesterone receptor (unknown origin) by fluorescence polarization assay
T1 sequence (P06401 whole entry): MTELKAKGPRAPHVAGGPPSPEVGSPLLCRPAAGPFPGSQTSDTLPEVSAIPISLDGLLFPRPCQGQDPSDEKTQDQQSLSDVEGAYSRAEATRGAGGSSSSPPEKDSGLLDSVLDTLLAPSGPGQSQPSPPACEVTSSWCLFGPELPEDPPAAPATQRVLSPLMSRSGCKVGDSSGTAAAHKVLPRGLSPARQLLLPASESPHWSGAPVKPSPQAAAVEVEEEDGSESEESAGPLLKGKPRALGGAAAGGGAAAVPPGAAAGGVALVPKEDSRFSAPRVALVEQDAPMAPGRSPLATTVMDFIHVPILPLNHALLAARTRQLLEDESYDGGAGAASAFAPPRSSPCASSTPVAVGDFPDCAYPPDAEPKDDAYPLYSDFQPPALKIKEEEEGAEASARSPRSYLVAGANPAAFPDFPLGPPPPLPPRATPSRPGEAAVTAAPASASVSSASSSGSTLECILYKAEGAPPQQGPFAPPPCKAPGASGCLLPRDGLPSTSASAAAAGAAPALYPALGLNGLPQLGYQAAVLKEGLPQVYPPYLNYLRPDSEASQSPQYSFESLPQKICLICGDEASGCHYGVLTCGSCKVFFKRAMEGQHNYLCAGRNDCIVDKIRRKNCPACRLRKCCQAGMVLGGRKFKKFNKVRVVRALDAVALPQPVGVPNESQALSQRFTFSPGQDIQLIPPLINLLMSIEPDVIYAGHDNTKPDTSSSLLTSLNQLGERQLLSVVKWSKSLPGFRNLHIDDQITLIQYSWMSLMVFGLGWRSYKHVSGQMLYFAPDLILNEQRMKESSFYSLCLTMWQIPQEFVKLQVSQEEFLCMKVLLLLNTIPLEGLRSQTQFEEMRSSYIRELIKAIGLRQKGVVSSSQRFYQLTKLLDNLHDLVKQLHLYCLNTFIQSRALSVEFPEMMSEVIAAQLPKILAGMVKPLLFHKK
Outline: (§1)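 Fluorescence polarization competition between test compound and a fluorescently labeled ligand for full-length receptor or its ligand binding domain. IC50 from a four-parameter logistic fit of the polarization signal, converted to Ki with Cheng–Prusoff […]. Means of duplicate experiments.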

Androgen receptor = target: T2, Androgen receptor (Homo sapiens, UniProt P10275); assay: Binding affinity to androgen receptor (unknown origin) by fluorescence polarization assay; outline: as §1
T2 sequence (P10275 whole entry): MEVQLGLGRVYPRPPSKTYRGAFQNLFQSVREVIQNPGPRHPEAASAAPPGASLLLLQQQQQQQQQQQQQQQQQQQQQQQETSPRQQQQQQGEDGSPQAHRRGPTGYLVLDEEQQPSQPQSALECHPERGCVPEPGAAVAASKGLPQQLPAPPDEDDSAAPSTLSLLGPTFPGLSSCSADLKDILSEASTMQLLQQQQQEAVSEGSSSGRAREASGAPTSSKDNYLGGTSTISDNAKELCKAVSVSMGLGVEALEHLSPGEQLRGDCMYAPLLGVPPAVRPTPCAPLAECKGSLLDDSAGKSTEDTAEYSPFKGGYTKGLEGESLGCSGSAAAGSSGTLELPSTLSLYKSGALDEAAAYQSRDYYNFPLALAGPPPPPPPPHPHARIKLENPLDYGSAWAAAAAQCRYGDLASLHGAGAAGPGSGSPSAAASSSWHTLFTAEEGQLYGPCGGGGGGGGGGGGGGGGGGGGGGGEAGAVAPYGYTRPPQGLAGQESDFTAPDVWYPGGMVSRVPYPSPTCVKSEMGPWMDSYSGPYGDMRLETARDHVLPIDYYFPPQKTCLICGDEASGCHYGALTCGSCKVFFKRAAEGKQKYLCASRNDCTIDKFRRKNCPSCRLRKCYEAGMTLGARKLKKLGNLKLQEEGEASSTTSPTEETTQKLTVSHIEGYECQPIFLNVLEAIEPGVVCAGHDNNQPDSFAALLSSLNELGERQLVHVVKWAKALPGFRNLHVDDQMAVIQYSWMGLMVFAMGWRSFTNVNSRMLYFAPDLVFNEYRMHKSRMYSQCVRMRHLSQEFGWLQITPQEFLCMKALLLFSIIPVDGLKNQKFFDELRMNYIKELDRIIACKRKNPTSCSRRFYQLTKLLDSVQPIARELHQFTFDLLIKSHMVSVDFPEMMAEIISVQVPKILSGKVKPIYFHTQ

[3] = target: T3, Glucocorticoid receptor (Homo sapiens) (UniProt P04150); assay: Agonist activity at glucocorticoid receptor in human A549 cells assessed as inhibition of PMA-induced AP-1 activation by luciferase reporter gene assay relative to dexamethasone; assay type: cell-based
T3 sequence (whole entry): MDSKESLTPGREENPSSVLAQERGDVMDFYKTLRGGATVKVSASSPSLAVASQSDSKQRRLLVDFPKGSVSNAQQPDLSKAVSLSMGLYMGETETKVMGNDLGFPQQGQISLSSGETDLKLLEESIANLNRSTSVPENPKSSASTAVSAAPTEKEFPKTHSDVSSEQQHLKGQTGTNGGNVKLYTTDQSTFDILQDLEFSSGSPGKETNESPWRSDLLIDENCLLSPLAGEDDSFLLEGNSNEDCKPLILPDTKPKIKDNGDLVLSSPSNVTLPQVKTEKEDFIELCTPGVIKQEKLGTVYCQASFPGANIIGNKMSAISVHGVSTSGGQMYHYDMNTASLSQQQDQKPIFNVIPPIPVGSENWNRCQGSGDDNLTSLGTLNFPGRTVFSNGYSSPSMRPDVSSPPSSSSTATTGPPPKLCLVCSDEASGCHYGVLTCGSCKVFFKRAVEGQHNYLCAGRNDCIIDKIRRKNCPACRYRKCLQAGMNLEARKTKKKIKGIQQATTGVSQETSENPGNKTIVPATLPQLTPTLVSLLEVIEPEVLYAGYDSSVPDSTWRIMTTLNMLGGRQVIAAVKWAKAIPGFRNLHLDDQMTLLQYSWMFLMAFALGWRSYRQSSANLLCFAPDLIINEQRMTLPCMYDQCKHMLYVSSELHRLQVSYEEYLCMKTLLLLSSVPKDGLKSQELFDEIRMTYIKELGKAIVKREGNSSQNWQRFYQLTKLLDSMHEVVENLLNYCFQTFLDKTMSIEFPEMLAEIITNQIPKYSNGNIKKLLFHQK
Outline: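 A549 lung epithelial cells stably carrying a luciferase reporter with 5 copies of the AP-1 response element; AP-1 induced with PMA (15 ng/ml). Compound inhibition of induction read as decreased luciferase. […] Means of two or more experiments in triplicate.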

Glucocorticoid receptor = target: T4, Glucocorticoid receptor (Homo sapiens, UniProt P04150); assay: Binding affinity to glucocorticoid receptor (unknown origin) by fluorescence polarization assay
T4 sequence (P04150 whole entry): T3 sequence (whole entry)

Compound	Ratio Ki (Homo sapiens [1])	Ratio Ki (Homo sapiens [2])	Ki (Progesterone receptor) [nM]	Ki (Androgen receptor) [nM]	Efficacy [3] [%]	Ki (Glucocorticoid receptor) [nM]
CC(C)(C(=O)Nc1nncs1)[C@@H](c1ccccc1)c1ccc2c(cnn2-c2ccc(F)cc2)c1	10	> 1000	107	> 25000	93	5.1
CC(C)(C(=O)Nc1nncs1)[C@H](c1ccccc1)c1ccc2c(cnn2-c2ccc(F)cc2)c1	10	> 1000	56	> 25000	50	6.7

Source: ChEMBL document CHEMBL2424628, “Discovery of potent and selective nonsteroidal indazolyl amide glucocorticoid receptor agonists” (Bioorg Med Chem Lett, 2013)
